Test results reported in PMC10243129 (Proceedings of the National Academy of Sciences of the …, 2023).

How the values were obtained:
[1] = molecular target: T1, human MCM, CblA and ATR (Homo sapiens, UniProt P22033); test: CblA-dependent cob; type: biochemical; settings: cob(II)alamin transfer MCM to ATR, anaerobic, 25 °C, 5 mM ADP or 0.5 mM M-CoA
T1 sequence (P22033 33-750): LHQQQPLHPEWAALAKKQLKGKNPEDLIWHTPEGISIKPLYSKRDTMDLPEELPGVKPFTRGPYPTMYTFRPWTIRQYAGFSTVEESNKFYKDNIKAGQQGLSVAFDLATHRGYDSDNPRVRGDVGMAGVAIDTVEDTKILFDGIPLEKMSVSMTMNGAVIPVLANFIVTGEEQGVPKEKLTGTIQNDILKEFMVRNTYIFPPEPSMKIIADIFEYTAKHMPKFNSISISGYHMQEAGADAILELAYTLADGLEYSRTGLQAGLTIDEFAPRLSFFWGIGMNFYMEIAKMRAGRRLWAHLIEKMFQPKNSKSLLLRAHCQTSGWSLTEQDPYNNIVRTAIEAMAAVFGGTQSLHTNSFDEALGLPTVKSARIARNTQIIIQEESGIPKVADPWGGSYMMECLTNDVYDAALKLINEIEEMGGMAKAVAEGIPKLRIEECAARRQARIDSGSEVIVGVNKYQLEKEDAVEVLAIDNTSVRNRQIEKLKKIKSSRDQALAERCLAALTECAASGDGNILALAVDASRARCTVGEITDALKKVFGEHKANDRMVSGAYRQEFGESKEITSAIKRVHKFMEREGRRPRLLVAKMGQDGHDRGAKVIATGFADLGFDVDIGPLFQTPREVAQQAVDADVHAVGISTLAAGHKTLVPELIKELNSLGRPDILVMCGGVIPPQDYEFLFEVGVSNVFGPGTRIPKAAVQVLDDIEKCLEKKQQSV
Procedure, shortened: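 Recombinant human MCM, CblA and ATR expressed in E. coli. Metabolite (ADP or M-CoA) was added to the MCM solution. A464 was followed for 20 min; transfer extent came from Δε464 5.6 cm⁻¹ mM⁻¹, and kobs from a single-exponential fit.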

[2] = molecular target: T2, human MCM•cob(II)alamin (Homo sapiens, UniProt P22033); test: Metabolite binding to MCM•cob
T2 sequence (P22033 33-750): T1 sequence (P22033 33-750)
Procedure, shortened: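 Cob(II)alamin was made by photolysis of 1.2 mM AdoCbl (stock) in anaerobic water and quantified with ε474 9.2 cm⁻¹ mM⁻¹. Work was done in an anaerobic chamber (<0.2 ppm O₂) with 40 µM cob(II)alamin and 20 µM MCM dimer in Buffer A at 20 °C. For the screen, metabolites were added at 5 mM and spectra recorded after 15 min. For Kd, metabolite was titrated, A460 read after 10 min, and data fitted to a quadratic binding equation.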

[3] = molecular target: T3, human ATR (Homo sapiens, UniProt Q96EY8); test: ATP-triggered release of AdoCbl from ATR into solution; type: biochemical; settings: ATR•AdoCbl without PPPi, confirmed after separation with a 10 kDa cutoff filter
T3 sequence (Q96EY8 33-250): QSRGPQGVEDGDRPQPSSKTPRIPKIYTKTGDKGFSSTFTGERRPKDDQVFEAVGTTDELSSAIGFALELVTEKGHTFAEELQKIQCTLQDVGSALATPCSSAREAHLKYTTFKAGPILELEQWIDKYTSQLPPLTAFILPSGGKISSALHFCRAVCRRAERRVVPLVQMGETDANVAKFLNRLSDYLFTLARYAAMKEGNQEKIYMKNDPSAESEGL

[4] = molecular target: T2, human MCM•cob(II)alamin; test: Stopped-flow spectroscopy of ADP/ATP binding to MCM•cob
Procedure, shortened: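 Anaerobic stopped-flow with diode-array detection was run at 25 °C. MCM•cob(II)alamin was preformed from 80 µM cob(II)alamin and 40 µM MCM dimer (stock) in Buffer A for 10 min, then rapidly mixed with 0.25–2.5 mM ADP or ATP. A460 traces were fitted to a single exponential for kobs. kon came from linear regression of kobs on metabolite concentration, and koff from titration Kd and kon.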

[5] = molecular target: T4, Mycobacterium tuberculosis MCM (Mycobacterium tuberculosis, UniProt P9WJK5); test: Kinetics of M. tuberculosis MCM•cob; type: biochemical; settings: in air
T4 sequence (P9WJK5 1-750): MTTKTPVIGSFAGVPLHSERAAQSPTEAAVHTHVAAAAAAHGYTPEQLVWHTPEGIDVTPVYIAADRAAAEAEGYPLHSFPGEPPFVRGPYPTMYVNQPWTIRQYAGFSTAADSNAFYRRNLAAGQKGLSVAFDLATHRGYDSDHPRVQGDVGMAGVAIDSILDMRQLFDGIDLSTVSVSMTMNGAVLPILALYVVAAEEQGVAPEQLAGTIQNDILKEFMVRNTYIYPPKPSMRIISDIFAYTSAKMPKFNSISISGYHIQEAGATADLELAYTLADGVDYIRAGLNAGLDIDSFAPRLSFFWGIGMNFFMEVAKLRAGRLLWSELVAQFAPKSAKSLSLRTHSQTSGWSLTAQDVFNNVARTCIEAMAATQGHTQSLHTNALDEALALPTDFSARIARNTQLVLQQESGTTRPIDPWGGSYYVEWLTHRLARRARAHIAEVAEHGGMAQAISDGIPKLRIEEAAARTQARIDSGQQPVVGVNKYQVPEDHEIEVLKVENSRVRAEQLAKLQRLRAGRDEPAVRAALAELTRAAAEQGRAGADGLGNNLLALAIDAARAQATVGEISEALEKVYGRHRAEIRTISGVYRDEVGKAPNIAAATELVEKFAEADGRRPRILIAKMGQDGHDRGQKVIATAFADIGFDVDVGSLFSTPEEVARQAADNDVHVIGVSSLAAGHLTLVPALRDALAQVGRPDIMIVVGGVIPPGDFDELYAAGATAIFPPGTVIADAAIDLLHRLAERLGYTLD
T4 sequence (P9WJK7 1-615 partner): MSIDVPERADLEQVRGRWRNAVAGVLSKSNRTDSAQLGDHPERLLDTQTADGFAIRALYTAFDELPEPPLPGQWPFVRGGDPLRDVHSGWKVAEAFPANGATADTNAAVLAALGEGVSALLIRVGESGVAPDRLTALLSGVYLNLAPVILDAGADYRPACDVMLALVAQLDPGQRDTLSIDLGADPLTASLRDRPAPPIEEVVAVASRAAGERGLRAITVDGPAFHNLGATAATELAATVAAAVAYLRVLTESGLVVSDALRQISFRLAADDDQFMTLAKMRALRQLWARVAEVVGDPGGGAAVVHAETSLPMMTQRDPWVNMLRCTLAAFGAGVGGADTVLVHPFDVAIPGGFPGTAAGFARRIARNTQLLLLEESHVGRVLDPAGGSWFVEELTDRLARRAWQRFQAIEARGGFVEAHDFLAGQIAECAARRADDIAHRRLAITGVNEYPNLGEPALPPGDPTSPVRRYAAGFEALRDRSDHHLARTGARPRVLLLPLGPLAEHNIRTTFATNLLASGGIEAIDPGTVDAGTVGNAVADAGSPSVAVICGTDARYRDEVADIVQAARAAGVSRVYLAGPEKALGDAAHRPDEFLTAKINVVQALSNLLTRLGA

[6] = molecular target: T5, human MCM (Homo sapiens, UniProt P22033); test: Kinetics of human MCM•cob; type: biochemical; settings: absence of ligands, in air, 25 °C
T5 sequence (P22033 33-750): T1 sequence (P22033 33-750)
Procedure, shortened: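 The MCM•cob(II)alamin sample (40 µM cob(II)alamin, 20 µM MCM dimer) was prepared in anaerobic Buffer A at pH 7.5. Oxidation was started by twofold dilution with aerobic buffer. H₂OCbl formation was followed as the rise in absorbance at 350 nm versus time, giving kobs.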

[7] = molecular target: ATR; settings: PPPi on ATR ternary product complex; ref [14]; cited from earlier work

| SMILES | Rate of transfer (kobs) [1] [min⁻¹] | Kd [2] [µM] | other results |
| --- | --- | --- | --- |
| CC(C)(COP(=O)(O)OP(=O)(O)OC[C@H]1O[C@@H](n2cnc3c(N)ncnc32)[C@H](O)[C@@H]1OP(=O)(O)O)[C@@H](O)C(=O)NCCC(=O)NCCS [CoA, Coenzyme A] | 0.92 ± 0.06 | 118 ± 13 | – |
| Nc1ncnc2c1ncn2[C@@H]1O[C@H](COP(=O)(O)OP(=O)(O)OP(=O)(O)O)[C@@H](O)[C@H]1O [ATP, adenosine triphosphate] | – | 30 ± 5 | AdoCbl released from ATR into solution [3]: 40% |
| Nc1ncnc2c1ncn2[C@@H]1O[C@H](COP(=O)(O)OP(=O)(O)O)[C@@H](O)[C@H]1O [ADP, adenosine diphosphate] | 0.24 ± 0.01 | 44 ± 4.2 | fold higher kon of ADP versus ATP ([4]; ADP vs ATP): ~ 100 fold; rate of ADP binding relative to oxidation of cob(II)alamin on MCM ([4]; assuming a cellular ADP concentration of 6 mM): ~ 600 fold; Effect on oxidation of cob(II)alamin bound to M. tuberculosis MCM [5]: prevented |
| C[C@H]1O[C@@H](n2cnc3c(N)ncnc32)[C@H](O)[C@@H]1O [5′-dAdo, 5′-deoxyadenosine] | – | 4.2 ± 2.1 | – |
| C/C1=C2/[N-][C@H]([C@H](CC(N)=O)[C@@]2(C)CCC(=O)NC[C@@H](C)OP(=O)([O-])O[C@H]2[C@@H](O)[C@@H](n3cnc4cc(C)c(C)cc43)O[C@@H]2CO)[C@]2(C)N=C(/C(C)=C3N=C(/C=C4N=C1[C@@H](CCC(N)=O)C\4(C)C)[C@@H](CCC(N)=O)[C@]\3(C)CC(N)=O)[C@@H](CCC(N)=O)[C@]2(C)CC(N)=O.[Co+2] [cob(II)alamin] | – | – | kobs of oxidation of MCM-bound cob(II)alamin to H2OCbl [6]: 0.08 min⁻¹ |
| O=P(O)(O)OP(=O)(O)OP(=O)(O)O [PPPi, sodium triphosphate pentabasic] | – | – | Kd [7]: < 0.4 µM |
